According to article PMC4871731 (Nature chemical biology, 2016):
Blank lines part the entries; values can stand above or below the molecule they belong to. Peptide text beside a SMILES is read from it. * marks the point of attachment. Cbz = O=C(OCc1ccccc1)*

Tests used:
[1] = target: T1, human CLRN1^N48K (Homo sapiens, UniProt P58418, N48K); test: Combined treatment with cycloheximide and washout; assay type: cell-based; details: for levels of CLRN1^N48K after 6 h treatment (T0): D6 cells, vs DMSO, bortezomib 50 nM, MG132 50 µM, O03 16.8 µM
T1 sequence (P58418 1-232 N48K): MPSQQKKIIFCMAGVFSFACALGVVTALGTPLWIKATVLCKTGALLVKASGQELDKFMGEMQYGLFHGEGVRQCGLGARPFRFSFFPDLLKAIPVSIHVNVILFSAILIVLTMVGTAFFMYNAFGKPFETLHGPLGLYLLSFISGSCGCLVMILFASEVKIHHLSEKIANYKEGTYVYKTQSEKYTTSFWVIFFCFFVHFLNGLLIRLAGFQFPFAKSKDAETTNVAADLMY
Procedure, shortened: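 D6 cells at 70% confluency were treated 6 h with bortezomib (50 nM), MG132 (50 µM) or test compound (16.8 µM); […]. Cells were then cultured 6 h more in 100 µM cycloheximide with or without the same agent. In the washout arm, compound-pretreated cells were washed and held 6 h in cycloheximide without compound. Read-out was CLRN1N48K by immunoblot.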

[2] = target: T1, human CLRN1^N48K; test: Automated HTS, D6 cell-based immunofluorescence assay; details: D6 cell line, 25 nM
Procedure, shortened: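 Primary screen of about 50,000 library compounds. Cells were fixed in 4% formaldehyde for 20 min, washed with PBST and stained with anti-HA for 90 min at room temperature. Fluorescence intensity per cell area came from six images per well and was normalised per plate to bortezomib and untreated controls to give percent activity.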

[3] = test system: human CLRN1^N48K-Venus; test: Dual color; assay type: cell-based; details: 16.8 µM test compound or 50 nM bortezomib, 24 h, vs no treatment
Procedure, shortened: (§1)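 Cell line stably co-expressing CLRN1N48K-Venus-1D4 and DsRed-Express-DR, grown to 70% confluency. Treatment was 16.8 µM test compound in triplicate for 24 h, with 50 nM bortezomib as positive and DMSO as negative control. Cells were fixed in 4% formaldehyde, washed with PBS and imaged by inverted fluorescence microscopy. Venus and DsRed intensities were quantified in 15 equal-sized cell-containing regions per well, three wells per treatment.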

[4] = test system: DsRed-Express-DR (reporter for proteasome-mediated protein degradation); test: Dual color; assay type: cell-based; details: 16.8 µM test compound or 50 nM bortezomib, 24 h, vs no treatment
Procedure, shortened: as §1

[5] = target: T1, human CLRN1^N48K; test: Immunoblotting of CLRN1N48K in D6 cells; assay type: cell-based; details: 24 h, O03 16.8 µM, B03 16.8 and 1.68 µM, bortezomib 50 nM
Procedure, shortened: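 D6 cells at 70% confluency were treated for 24 h with bortezomib (50 nM) or test compounds at 16.8 µM (one also at 1.68 µM), with DMSO at 0.25% (v/v) final. Lysates were then immunoblotted for CLRN1N48K.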

[6] = test system: CLRN1 mRNA; test: Reverse transcription and quantitative PCR in D6 cells; assay type: cell-based, human; details: 24 h, O03 16.8 µM, bortezomib 50 nM
Procedure, shortened: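 D6 cells at 70% confluency were treated in triplicate for 24 h with 50 nM bortezomib, 16.8 µM test compound, or 0.25% DMSO. Total RNA was isolated with TRIzol. 5 µg RNA was DNase I-treated and reverse-transcribed with M-MLV using a mix of dT12, dT15 and dT18 primers (10 µM each), followed by quantitative PCR.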

[7] = target: T1, human CLRN1^N48K; test: Effect of HSP90 inhibition on CLRN1N48K expression; assay type: cell-based; details: D6 cells, 17-AAG 20 µM applied alone
Procedure, shortened: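 D6 cells were treated for 24 h with 20 µM 17-AAG, test compound (2.90 µM), 50 nM bortezomib, or DMSO vehicle. In one arm, cells were pre-incubated 6 h with 17-AAG before test compound was added for 24 h. Cells were then harvested for CLRN1N48K immunoblotting.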

- levels of CLRN1^N48K after 6 h treatment (T0) [1]: increased levels of CLRN1^N48K
SMILES: CC(C)C[C@@H](C=O)NC(=O)[C@H](CC(C)C)NC(=O)[C@H](CC(C)C)NC(=O)OCc1ccccc1 [MG132] (Cbz-Leu-Leu-Leu-aldehyde)

SMILES: C[C@@H]1C[C@@H]([C@H](O)CC2CC(=O)NC(=O)C2)C(=O)[C@@H](C)C1 [cycloheximide]
- synthesis of CLRN1^N48K ([1]; 100 µM cycloheximide): confirmed to inhibit the synthesis of CLRN1^N48K

- amount of CLRN1^N48K [2]: increased amount
- CLRN1^N48K level by immunoblotting [5]: increased dramatically
- levels of CLRN1^N48K after 6 h treatment (T0) [1]: increased levels of CLRN1^N48K
SMILES: CC(C)C[C@H](NC(=O)[C@H](Cc1ccccc1)NC(=O)c1cnccn1)B(O)O [bortezomib]
- Venus fluorescence [3]: increased both Venus and DsRed
- DsRed fluorescence [4]: increased both Venus and DsRed
- CLRN1^N48K mRNA level [6]: not affected
- stability of CLRN1^N48K after washout ([1]; 6 h compound, washout, then 6 h with cycloheximide without compound): effective in stabilizing and protecting CLRN1^N48K from degradation

- amount of CLRN1^N48K [7]: did not alter the amount of CLRN1^N48K
SMILES: C=CCNC1=C2C[C@@H](C)C[C@H](OC)[C@H](O)[C@@H](C)/C=C(\C)[C@H](OC(N)=O)[C@@H](OC)/C=C\C=C(/C)C(=O)NC(=CC1=O)C2=O [17-AAG, 17-N-allylamino-17-demethoxygeldanamycin]
